From ChEMBL document CHEMBL3856184, “Tyrosol and hydroxytyrosol derivatives as antitrypanosomal and antileishmanial agents” (Eur J Med Chem, 2016)

Tests used:
[1] = tested on: Leishmania donovani; test: Antileishmanial activity against Leishmania donovani MHOM/ET/67/HU3 intracellular amastigotes infected in human THP1 cells after 72 hrs by luciferase coupled luminescence assay; assay type: functional, cell-based; settings: MHOM/ET/67/HU3, THP-1, 72 h
In short: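 Luciferase-expressing parasite line. THP-1 cells differentiated with 20 ng/mL PMA for 48 h, then 24 h in fresh medium, seeded at 3x10⁴ macrophages/well and infected with late-stage promastigotes at a macrophage:parasite ratio of 1:10. Infected cultures exposed to a range of concentrations in RPMI 1640 with 10% hiFBS at 37 °C, 5% CO₂ for 72 h, then lysed. Luminescence read as intracellular parasite growth.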

[2] = Cytotoxicity against human MRC5 cells assessed as inhibition of cell proliferation measured after 72 hrs by MTT assay; assay type: toxicity, cell-based
In short: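 SV-40 transformed fetal lung fibroblasts kept in DMEM with 10% hiFBS and penicillin/streptomycin at 37 °C, 5% CO₂. Cells trypsinized, seeded at 4 x 10⁴ cell/ml and exposed to increasing concentrations for 72 h at 37 °C. Viability read by colorimetric MTT. EC₅₀ taken as the concentration reducing growth by 50% versus untreated cells.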

[3] = tested on: Trypanosoma brucei brucei; test: Antitrypanosomal activity against bloodstream form of Trypanosoma brucei brucei S16 assessed as inhibition of proliferation measured after 72 hrs by alamarBlue assay; assay type: functional; settings: S16, 72 h
In short: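 Bloodstream forms cultured in HMI-9 with 10% hiFBS at 37 °C, 5% CO₂. Seeded at 1 × 10⁴ per mL with increasing compound concentrations for 72 h under the same conditions. Proliferation read by alamarBlue fluorescence, excitation 550 nm and emission 590 nm.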

[4] = tested on: Leishmania donovani; test: Antileishmanial activity against Leishmania donovani MHOM/ET/67/HU3 axenic amastigotes at 20 uM after 72 hrs by resazurin-based assay relative to control; assay type: functional; settings: MHOM/ET/67/HU3, 72 h
In short: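 Axenic amastigotes grown in Schneider medium with 20% hiFBS, pH 5.4, 37 °C, 5% CO₂. 10⁶ parasites/ml exposed to a single 20 μM concentration for 72 h at 37 °C. Viability read by resazurin assay, reported as percent inhibition.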

[5] = tested on: Trypanosoma brucei brucei; test: Potency index, ratio of IC50 for hydroxytyrosol to IC50 for test compound against bloodstream form of Trypanosoma brucei brucei S16; assay type: functional
[6] = Selectivity index, ratio of IC50 for human MRC5 cells to IC50 for bloodstream form of Trypanosoma brucei brucei S16; assay type: toxicity, cell-based; settings: read-out: Ratio IC50
[7] = tested on: Trypanosoma brucei brucei; test: Potency index, ratio of IC50 for tyrosol to IC50 for test compound against bloodstream form of Trypanosoma brucei brucei S16; assay type: functional
[8] = Selectivity index, ratio of IC50 for human MRC5 cells to IC50 for intracellular amastigotes of Leishmania donovani MHOM/ET/67/HU3 infected in human THP1 cells; assay type: toxicity, cell-based; settings: read-out: Ratio IC50
[9] = tested on: Leishmania infantum; test: Leishmanicidal activity against Leishmania infantum MHOM/TN/94/LV50 promastigotes after 24 hrs by MTT assay; assay type: functional; settings: MHOM/TN/94/LV50, 24 h
[10] = tested on: Leishmania major; test: Leishmanicidal activity against Leishmania major MHOM/TN/95/GLC94 promastigotes after 24 hrs by MTT assay; assay type: functional; settings: MHOM/TN/95/GLC94, 24 h
[11] = tested on: Leishmania donovani; test: Potency index, ratio of IC50 for tyrosol to IC50 for test compound against intracellular amastigotes of Leishmania donovani MHOM/ET/67/HU3 infected in human THP1 cells; assay type: functional, THP-1
[12] = tested on: Leishmania donovani; test: Antileishmanial activity against Leishmania donovani MON-2 MHOM/IN/1996/THAK35 amastigotes infected in mouse J774A.1 cells after 72 hrs by alamarBlue assay; assay type: functional, cell-based; settings: MON-2 MHOM/IN/1996/THAK35, J774.A1, 72 h
[13] = tested on: Trypanosoma brucei rhodesiense; test: Antitrypanosomal activity against Trypanosoma brucei rhodesiense; assay type: functional

| SMILES | IC50 [1] [µM] | IC50 at 72 h [2] [µM] | IC50 [3] [µM] | inhibition at 20 µM [4] [%] | Ratio IC50 [5] | selectivity ratio [6] | Ratio IC50 [7] | selectivity ratio [8] | IC50 [9] [µM] | IC50 [10] [µM] | Ratio IC50 [11] | IC50 [12] [µM] | IC50 [13] [µM] |
| --- | --- | --- | --- | --- | --- | --- | --- | --- | --- | --- | --- | --- | --- |
| CC(=O)OCCc1ccc(O)c(O)c1 | > 10 | > 50 | 43.4 | 48 | 1 | > 1 |  |  |  |  |  |  |  |
| Oc1ccc(CCN=C=S)cc1O |  | 21.1 | 9.87 |  | 5 | 2 |  |  |  |  |  |  |  |
| CCCCCCCCCCOCCc1ccc(OCc2ccccc2)c(OCc2ccccc2)c1 |  | > 50 | > 10 |  | >5 | > 5 |  |  |  |  |  |  |  |
| CCCCCCCCCCCCOCCc1ccc(O)c(O)c1 |  | 13.2 | 0.63 |  | 75 | 21 |  |  |  |  |  |  |  |
| CCCCCCCCCCCCSCCc1ccc(OCc2ccc(OC)cc2)c(OCc2ccc(OC)cc2)c1 |  | > 50 | > 10 |  | 5 | > 5 |  |  |  |  |  |  |  |
| CCCCCCCCCCCC(=O)NCCc1ccc(O)c(O)c1 |  | > 50 | 8.74 |  | 5 | > 5 |  |  |  |  |  |  |  |
| CCCCCCCCCCCC(=O)OCCc1ccc2c(c1)OCO2 |  | > 50 | > 10 |  | >5 | > 5 |  |  |  |  |  |  |  |
| O=S(=O)([O-])Oc1ccc(CCO)cc1.[K+] |  | 106 | 41.6 | 36 |  | 2.6 | 0.16 |  |  |  |  |  |  |
| CCCCCCCCCCCCNC(=S)NCCc1ccc(O)c(O)c1 |  | 2.96 | 0.77 |  | 62 | 4 |  |  |  |  |  |  |  |
| CCCCCCCCCCOCCc1ccc(OCc2ccc(OC)cc2)c(OCc2ccc(OC)cc2)c1 |  | > 50 | > 10 |  | >5 | > 5 |  |  |  |  |  |  |  |
| CCCCCCCCCCCC(=O)OCCc1ccc(O)cc1 |  | 67.2 | 16.2 | 32 |  | 4.1 | 0.52 |  |  |  |  |  |  |
| CCCCCCCC(=O)OCCc1ccc(O)c(O)c1 | > 10 | 104 | 9.6 | 45 | 5 | 11 |  | 10.3 |  |  |  |  |  |
| CCCCCCCCCC(=O)NCCc1ccc(O)c(O)c1 |  | > 50 | > 10 |  | 5 | > 5 |  |  |  |  |  |  |  |
| CC(=O)OCCc1ccc(O)cc1 |  | 114 | 79.4 | 28 |  | 1.4 | 0.13 |  |  |  |  |  |  |
| CCCCCCCCCCCC(=O)OCCc1ccc(O)c(O)c1 | > 10 | 38.1 | 0.36 | 56 | 132 | 101 to 106 |  |  |  |  |  |  |  |
| CCCCCCCCCCCCCC(=O)OCCc1ccc(O)c(O)c1 | > 10 | > 50 | 2.29 | 53 | 21 | > 22 |  |  |  |  |  |  |  |

| SMILES | IC50 [1] [µM] | IC50 at 72 h [2] [µM] | IC50 [3] [µM] | inhibition at 20 µM [4] [%] | Ratio IC50 [5] | selectivity ratio [6] | Ratio IC50 [7] | selectivity ratio [8] | IC50 [9] [µM] | IC50 [10] [µM] | Ratio IC50 [11] | IC50 [12] [µM] | IC50 [13] [µM] |
| --- | --- | --- | --- | --- | --- | --- | --- | --- | --- | --- | --- | --- | --- |
| CCCCCCCCCCNC(=S)NCCc1ccc(O)c(O)c1 |  | 24.8 | 0.74 |  | 64 | 33 |  |  |  |  |  |  |  |
| CCCCCCCCCC(=O)OCCc1ccc(O)cc1 |  | 172 | 81.4 | 34 |  | 2.1 | 0.16 |  | 132 | 65 |  |  |  |
| O=C(O)[C@H]1O[C@@H](Oc2ccc(CCO)cc2)[C@H](O)[C@@H](O)[C@@H]1O |  | 110 | 61.5 | 36 |  | 1.8 | 0.17 |  |  |  |  |  |  |
| CCCCCCCC(=O)OCCc1ccc(O)cc1 | > 10 | 133 | 56.8 | 46 |  | 2.3 | 0.22 | 13.3 |  |  | 1 |  |  |
| CCCCCCCCCCOCCc1ccc(O)c(O)c1 |  | > 50 | 1.29 |  | 37 | > 38 |  |  |  |  |  |  |  |
| CCCCCC(=O)OCCc1ccc(O)cc1 | > 10 | 166 | 59.1 | 44 |  | 2.8 | 0.16 | 16.6 |  |  | 1 |  |  |
| CCCCCCCCCCCCSCCc1ccc(OCc2ccccc2)c(OCc2ccccc2)c1 |  | > 50 | > 10 |  | 5 | > 5 |  |  |  |  |  |  |  |
| CCCCCCCCCC(=O)OCCc1ccc2c(c1)OCO2 |  | > 50 | > 10 |  | >5 | > 5 |  |  |  |  |  |  |  |
| C[C@@H]1[C@H](O)[C@@H](C)/C=C/C=C/C=C/C=C/C=C/C=C/C=C/[C@H](O[C@@H]2O[C@H](C)[C@@H](O)[C@H](N)[C@@H]2O)C[C@@H]2O[C@](O)(C[C@@H](O)C[C@@H](O)[C@H](O)CC[C@@H](O)C[C@@H](O)CC(=O)O[C@H]1C)C[C@H](O)[C@H]2C(=O)O [AMPHOTERICIN B] | 0.1 |  |  |  |  |  |  |  |  |  |  |  |  |
| NCCc1ccc(O)c(O)c1 [DOPAMINE] |  | 68.9 | > 10 |  | 5 | 7 |  |  |  |  |  |  |  |
| CCCC(=O)OCCc1ccc(O)c(O)c1 [HYDROXYTYROSOL BUTANOATE] | > 10 | 71.5 | 9.4 | 48 | 5 | 8 |  | 7.1 |  |  |  |  |  |
| CCCCCCCCCC(=O)OCCc1ccc(O)c(O)c1 [HYDROXYTYROSOL DECANOATE] | 8.44 | 71.1 | 0.6 | 54 | 79 | 118 |  | 8.4 |  |  |  |  |  |
| CCCCCCCCCCCCCCCC(=O)OCCc1ccc(O)c(O)c1 [HYDROXYTYROSOL PALMITATE] | > 10 | > 50 | 2.43 | 52 | 20 | > 21 |  |  |  |  |  |  |  |
| OCCc1ccc(O)c(O)c1 [HYDROXYTYROSOL] |  | > 50 | 47.5 | 0 |  | > 1 |  |  |  |  |  | 393 |  |
| Cc1ccc(C(=O)Nc2ccc(S(=O)(=O)O)c3cc(S(=O)(=O)O)cc(S(=O)(=O)O)c23)cc1NC(=O)c1cccc(NC(=O)Nc2cccc(C(=O)Nc3cc(C(=O)Nc4ccc(S(=O)(=O)O)c5cc(S(=O)(=O)O)cc(S(=O)(=O)O)c45)ccc3C)c2)c1 [SURAMIN] |  |  | 0.038 |  |  |  |  |  |  |  |  |  |  |
| OCCc1ccc(O)cc1 [TYROSOL] | > 10 | > 500 | > 10 | 50 |  | > 5 |  | 5 |  |  |  |  | > 15 |
